Source: ChEMBL document CHEMBL1147175, “Synthesis of dioxane-based antiviral agents and evaluation of their biological activities as inhibitors of Sindbis virus replication” (Bioorg Med Chem, 2007)
Activity calls are given as the source filed them. No cut-off for these calls is given here.

Assays:
[1] = Cytotoxicity against BHK cells by XTT assay; format: cell-based, Mesocricetus auratus; conditions: hamster
In short: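 Uninfected BHK cells were treated with a range of compound concentrations. Viability was read with an XTT colorimetric kit, where mitochondrial dehydrogenases form a coloured product read at 450 nm.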

Sindbis virus [2] = experiment: Antiviral activity against Sindbis virus replication in BHK cells at 10^-3 mM after 12 hrs by luciferase assay
Sindbis virus [3] = experiment: Antiviral activity against Sindbis virus replication in BHK cells after 12 hrs by luciferase assay
Sindbis virus [4] = experiment: Antiviral activity against Sindbis virus replication in BHK cells after 12 hrs by luciferase assay; format: functional, organism-based
In short: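 BHK cells grown to confluency were infected with luciferase-reporter Sindbis virus (SIN-IRES-Luc) at MOI below 1. Medium containing compound below cytotoxic concentrations was then added, and cells were incubated 12 h at 37 °C. Luciferase was measured in cell extracts by luminometer. EC50 is the concentration giving a 50% reduction in virus production.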

[5] = Therapeutic index, ratio of EC50 for Sindbis virus to CC50 for BHK cells; format: cell-based; conditions: hamster, read-out: TI
In short: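 Therapeutic index was calculated as the […] (XTT viability of uninfected BHK cells).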

[6] = in the assay text read “luciferase assay” for “XTT assay”

Row | Compound | CC50 [1] | Activity (Sindbis virus [2]) | EC50 (Sindbis virus [4]; [6]) | also measured
1 | OCCC[C@@H]1COCCO1 | > 1000 µM | inactive |  | 
2 | ClCCOC[C@@H]1CO1 | > 5000 µM |  |  | EC50 (Sindbis virus [3]): 1000 µM
3 | O=C(CC[C@@H]1COCCO1)C[C@@H]1COCCO1 | > 1000 µM | inactive |  | 
4 | CC(O)[C@H]1COCCO1 (stereo not given in full) | 1000 µM |  | 99 µM | 
5 | ON=C(C[C@@H]1COCCO1)C[C@@H]1COCCO1 | > 1000 µM | inactive |  | 
6 | O=C(CCC[C@@H]1COCCO1)C[C@@H]1COCCO1 |  | inactive |  | 
7 | CN(C)CCCN1c2ccccc2Sc2ccc(Cl)cc21 [CHLORPROMAZINE] | 100 µM |  | 8.2 µM | 
8 | OC[C@@H]1COCCO1 | > 1000 µM |  | 3.4 µM | selectivity ratio [5]: > 294
9 | C1CSC(C[C@H]2COCCO2)(C[C@@H]2COCCO2)SC1 | > 1000 µM |  | 29 µM | 
10 | OC(CC[C@@H]1COCCO1)C[C@@H]1COCCO1 (stereo not given in full) | > 1000 µM | inactive |  | 
11 | COc1ccc(CCN(C)CCC[C@](C#N)(c2ccc(OC)c(OC)c2)C(C)C)cc1OC |  |  | 1300 µM | 
12 | OC(C[C@@H]1COCCO1)C[C@@H]1COCCO1 | > 1000 µM |  | 670 µM | 
13 | C1CSC(CC[C@@H]2COCCO2)(C[C@@H]2COCCO2)SC1 | > 1000 µM | inactive |  | 
14 | ICC[C@@H]1COCCO1 | > 1000 µM |  | 250 µM | 
15 | CON=C(C[C@@H]1COCCO1)C[C@@H]1COCCO1 | > 1000 µM | inactive |  | 
16 | C(C[C@H]1COCCO1)C[C@H]1COCCO1 | > 1000 µM | inactive |  | 
17 | c1ccc(CCCC[C@@H]2COCCO2)cc1 | > 1000 µM | inactive |  | 
18 | O=C(C[C@@H]1COCCO1)C[C@@H]1COCCO1 | > 1000 µM | inactive |  | 
19 | OCC[C@@H]1COCCO1 | > 1000 µM |  | 1400 µM | 
20 | C(CC[C@@H]1COCCO1)C[C@@H]1COCCO1 | > 1000 µM |  | 1500 µM | 
21 | C1CSC(C[C@H]2COCCO2)(C[C@H]2COCCO2)SC1 | > 1000 µM | inactive |  | 
22 | ClCCOC[C@H]1CO1 | > 1000 µM |  | 1000 µM | 
23 | C(C[C@@H]1COCCO1)C[C@H]1COCCO1 (mixture of isomers) | > 1000 µM | inactive |  | 
24 | C(C[C@@H]1COCCO1)C[C@@H]1COCCO1 | > 1000 µM |  | 14 µM | selectivity ratio [5]: > 71
25 | C1CSC(CC[C@@H]2COCCO2)SC1 | > 1000 µM | inactive |  | 
26 | OC[C@H]1COCCO1 | > 5000 µM |  | 1500 µM | 
27 | C(CC[C@@H]1COCCO1)CC[C@@H]1COCCO1 | > 1000 µM |  | 1500 µM | 
28 | O=CC[C@H]1COCCO1 | > 5000 µM |  |  | EC50 (Sindbis virus [4]): 460 µM
29 | C1CSC(C[C@H]2COCCO2)SC1 | > 1000 µM |  | 1000 µM | 
30 | OCC[C@H]1COCCO1 | > 1000 µM | inactive |  | 
